Results: article PMC3148296 (Molecular pharmaceutics, 2011)

Assays:
4T1 tumors = assay: In vivo photosensitizing; parameters: species or system BALB/c mice; conditions: 10 mice/group
How it was run: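 BALB/c mice received 1 × 10⁶ 4T1 cells s.c. in 50 μL PBS at the right shoulder. Treatment began at a mean tumor volume of 62.5 mm³ (50–70). Test compound given i.v. Unanesthetized, restrained mice were irradiated at 665 nm (1 cm² spot, 135 J/cm², 75 mW/cm²). Mice were checked daily for regrowth; volume = (L × W²)/2; mice euthanized at 400 mm³.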

Solubility in solvents = assay type: physicochemical
[1] = tested on: 4T1 cells (αvβ3 positive); assay: In vitro photosensitizing; assay type: cell-based, Mouse; conditions: 4T1, 2 h incubation, 665 nm light 0-2 J/cm2, MTT 48 h later
How it was run: (§1)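 Cells kept at 37°C in 5% CO₂ in medium with 10% FBS (4T1: RPMI-1640; A431: DMEM high glucose). Plated at 3000 cells/well and allowed to attach for 3 h. Test compound added at variable concentrations for 2 h in the dark, then replaced with drug-free medium. Irradiated with a 665 nm dye laser at 3.2 mW/cm². After 48 h in the dark: MTT for 4 h, DMSO, A570. Survival given as % of dark control; mean of 3 experiments, 6 wells each, SD.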

[2] = tested on: A431 cells (αvβ3 negative); assay: In vitro photosensitizing; assay type: cell-based, Human; conditions: A431, 2 h incubation, 665 nm light 0-2 J/cm2, MTT 48 h later
How it was run: as §1

U87 cells = assay: In vitro cell uptake by flow cytometry; assay type: cell-based, Human
4T1 cells = assay: In vitro cell uptake by flow cytometry; assay type: cell-based, Mouse; conditions: 4T1, 2 h post incubation
[3] = 0.25 μmol/kg, light at 24 h post injection

Substance | tumor cure at day 60 (4T1 tumors; [3]) | tumor cure at day 60 (4T1 tumors; 0.47 μmol/kg, light at 4 h post injection) | mice tumor-free on day 60 (4T1 tumors; light at 24 h post injection, Figure 7B) | dissolution in common polar solvents (Solubility in solvents) | solubility in DMSO (Solubility in solvents) | in vitro PDT efficacy among HPPH and conjugates 7, 8, 10 [1] | in vitro phototoxicity compared to HPPH [2] | cell uptake among conjugates 7, 8 and 10 (U87 cells; U87, 400 nM and 800 nM, 2 h and 4 h post-incubation, flow cytometry) | cell uptake at 4 h versus 2 h incubation (U87 cells; U87, Figure S10) | cell uptake compared with HPPH (4T1 cells) | mice tumor-free on day 60 (4T1 tumors; light at 2 h post injection, Figure 7A)
3-(1′-hexyloxyethyl)-3-devinylpyropheophorbide-a [HPPH] | did not produce any cures | no cures | 4/10 | – | – | – | – | – | – | – | –
HPPH–cyclo(RGDfK) conjugate [conjugate 8] | – | – | – | unsuccessful | partly soluble | – | – | – | – | – | –
3-devinyl-3-{1′-(hexyloxy)ethyl}pyropheophorbide-a–cyclo(RGDfK) conjugate [conjugate 7] | did not produce any cures | – | – | – | – | most effective | less effective | highest uptake | significantly more at 4h | comparable | 8/10
